In ChEMBL document CHEMBL1955763, “Antimicrobial activity of sulfonamides containing 5-chloro-2-hydroxybenzaldehyde and 5-chloro-2-hydroxybenzoic acid scaffold” (Eur J Med Chem, 2012):
≈ marks a conversion by molar mass, not a printed value.

Key:
Trichosporon asahii = test: Antifungal activity against Trichosporon asahii 1188 after 24 hrs by broth microdilution method; format: functional; conditions: Trichosporon asahii, 1188, 24 h
Summary of the method: (§1)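 Microdilution broth per CLSI M27-A3 (yeasts) or M38-A2 (moulds) in RPMI 1640 with glutamine, buffered to pH 7.0 with 0.165 mol MOPS. Compounds were in DMSO. Final inoculum was 5 × 10³ ± 0.2 CFU/mL. Other conditions matched the antibacterial assay, with MIC as IC₉₀ read visually and at 540 nm. Determined twice, in duplicate.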

Aspergillus fumigatus = test: Antifungal activity against Aspergillus fumigatus 231 after 24 hrs by broth microdilution method; format: functional; conditions: Aspergillus fumigatus, 231, 24 h; summary of the method: as §1
Lichtheimia corymbifera = test: Antifungal activity against Absidia corymbifera 272 after 24 hrs by broth microdilution method; format: functional; conditions: Lichtheimia corymbifera, 272, 24 h; summary of the method: as §1
[1] = test system: Trichophyton mentagrophytes; test: Antifungal activity against Trichophyton mentagrophytes 445 after 24 hrs by broth microdilution method; format: functional; conditions: Trichophyton mentagrophytes, 445, 24 h
[2] = test system: Mycobacterium tuberculosis; test: Antimycobacterial activity against Mycobacterium tuberculosis H37Rv 331/88 after 14 days; format: functional; conditions: H37Rv 331/88, 336 h
[3] = test system: Mycobacterium tuberculosis; test: Antimycobacterial activity against Mycobacterium tuberculosis H37Rv 331/88 after 21 days; format: functional; conditions: H37Rv 331/88, 504 h
Summary of the method: (§2)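 Micromethod in Sula semisynthetic medium, with compounds added as DMSO solutions over a two-fold series from 1000 down to 1. Inoculum for M. avium 330/88 was a 10⁻⁵ dilution. Plates were incubated at 37 °C and MIC was read after 14 and 21 days.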

Mycobacterium avium [4] = test: Antimycobacterial activity against isoniazid-, rifampicin-, ofloxacin-, ethambutol-resistant Mycobacterium avium 330/88 after 14 days; format: functional; conditions: 330/88, 336 h; summary of the method: as §2
Mycobacterium avium [5] = test: Antimycobacterial activity against isoniazid-, rifampicin-, ofloxacin-, ethambutol-resistant Mycobacterium avium 330/88 after 21 days; format: functional; conditions: 330/88, 504 h; summary of the method: as §2
Mycobacterium kansasii [6] = test: Antimycobacterial activity against Mycobacterium kansasii 235/80 after 7 days; format: functional; conditions: 235/80, 168 h
Summary of the method: (§3)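 Micromethod MIC in Sula semisynthetic medium, with compounds added as DMSO solutions at […]. Incubation at 37 °C. Inocula: M. kansasii 235/80 at dilution 10⁻⁴, clinical isolate 6509/96 at 10⁻⁵.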

Mycobacterium kansasii [7] = test: Antimycobacterial activity against Mycobacterium kansasii 235/80 after 14 days; format: functional; conditions: 235/80, 336 h; summary of the method: as §3
Mycobacterium kansasii [8] = test: Antimycobacterial activity against Mycobacterium kansasii 235/80 after 21 days; format: functional; conditions: 235/80, 504 h; summary of the method: as §3
Mycobacterium kansasii [9] = test: Antimycobacterial activity against Mycobacterium kansasii 6509/96 after 7 days; format: functional; conditions: 6509/96, 168 h; summary of the method: as §3
Mycobacterium kansasii [10] = test: Antimycobacterial activity against Mycobacterium kansasii 6509/96 after 14 days; format: functional; conditions: 6509/96, 336 h; summary of the method: as §3
Mycobacterium kansasii [11] = test: Antimycobacterial activity against Mycobacterium kansasii 6509/96 after 21 days; format: functional; conditions: 6509/96, 504 h; summary of the method: as §3
Staphylococcus aureus [12] = test: Antibacterial activity against Staphylococcus aureus CCM 4516/08 after 24 hrs by broth microdilution method; format: functional; conditions: CCM 4516/08, 24 h
Summary of the method: (§4)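 Microdilution broth method modified from M07-A07, in Mueller-Hinton broth at pH 7.4 (±0.2). Compounds were dissolved in DMSO. Inoculum was made in sterile water to 0.5 McFarland (1.5 × 10⁸ CFU/mL). MIC was taken as IC₉₀, meaning ≥90% growth reduction versus the drug-free control. Growth was read visually and by absorbance at 540 nm.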

Staphylococcus aureus [13] = test: Antibacterial activity against Staphylococcus aureus CCM 4516/08 after 48 hrs by broth microdilution method; format: functional; conditions: CCM 4516/08, 48 h
Summary of the method: (§5)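 Broth microdilution modified from standard M07-A07 in Mueller-Hinton broth at pH 7.4 (±0.2). Compounds were dissolved in DMSO. Inoculum in sterile water was adjusted to 0.5 McFarland (1.5 × 10⁸ CFU/mL). MIC was taken as IC₉₀, i.e. ≥90% growth reduction versus control, read visually and spectrophotometrically at 540 nm.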

Staphylococcus aureus [14] = test: Antibacterial activity against methicillin-resistant Staphylococcus aureus H 5996/08 after 24 hrs by broth microdilution method; format: functional; conditions: H 5996/08, 24 h; summary of the method: as §4
Staphylococcus aureus [15] = test: Antibacterial activity against methicillin-resistant Staphylococcus aureus H 5996/08 after 48 hrs by broth microdilution method; format: functional; conditions: H 5996/08, 48 h; summary of the method: as §4
[16] = test system: Staphylococcus epidermidis; test: Antibacterial activity against methicillin-resistant Staphylococcus epidermidis H 6966/08 after 24 hrs by broth microdilution method; format: functional; conditions: H 6966/08, 24 h; summary of the method: as §4
[17] = test system: Staphylococcus epidermidis; test: Antibacterial activity against methicillin-resistant Staphylococcus epidermidis H 6966/08 after 48 hrs by broth microdilution method; format: functional; conditions: H 6966/08, 48 h; summary of the method: as §4
Candida albicans = test: Antifungal activity against Candida albicans ATCC 44857 after 24 hrs by broth microdilution method; format: functional; conditions: ATCC 44857, 24 h; summary of the method: as §1
Candida tropicalis = test: Antifungal activity against Candida tropicalis 156 after 24 hrs by broth microdilution method; format: functional; conditions: Candida tropicalis, 156, 24 h; summary of the method: as §1
Nakaseomyces glabratus = test: Antifungal activity against Candida glabrata 20/I after 24 hrs by broth microdilution method; format: functional; summary of the method: as §1
Pichia kudriavzevii = test: Antifungal activity against Candida krusei E58 after 24 hrs by broth microdilution method; format: functional; conditions: E58, 24 h; summary of the method: as §1
[18] = Selectivity ratio of IC50 for human HepG2 cell sto MIC100 for Mycobacterium kansasii 6509/96; format: functional
[19] = Selectivity ratio of IC50 for human HepG2 cell sto MIC90 for Staphylococcus aureus CCM 4516/08; format: functional
[20] = Selectivity ratio of IC50 for human HepG2 cell sto MIC100 for Mycobacterium kansasii 235/80; format: functional
HepG2 = test: Cytotoxicity against human HepG2 cells after 24 hrs by MTS assay; format: cell-based; conditions: HepG2, 24 h
Summary of the method: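 Hep G2 human liver cells (passage 3–4), 10 000 per well, in MEM with 1% glutamine, 10% fetal serum and 1% non-essential amino acids. Compounds were added from DMSO at eight increasing concentrations in quadruplicate. Exposure was 24 h at 37 °C in 5% CO₂, then MTS reagent for 1.5 h. Formazan was read at 490 nm and IC₅₀ derived as 50% of control viability.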

Escherichia coli = test: Antibacterial activity against Escherichia coli CCM 4517 after 24 hrs by broth microdilution method; format: functional; conditions: CCM 4517, 24 h; summary of the method: as §5
Klebsiella pneumoniae [21] = test: Antibacterial activity against Klebsiella pneumoniae D 11750/08 after 24 hrs by broth microdilution method; format: functional; conditions: D 11750/08, 24 h; summary of the method: as §5
Klebsiella pneumoniae [22] = test: Antibacterial activity against ESBL-positive Klebsiella pneumoniae J 14368/08 after 24 hrs by broth microdilution method; format: functional; conditions: J 14368/08, 24 h; summary of the method: as §5
Pseudomonas aeruginosa = test: Antibacterial activity against Pseudomonas aeruginosa CCM 1961 after 24 hrs by broth microdilution method; format: functional; conditions: CCM 1961, 24 h; summary of the method: as §5

Structure (SMILES)	MIC (Trichosporon asahii) [µM]	MIC (Aspergillus fumigatus) [µM]	MIC (Lichtheimia corymbifera) [µM]	MIC [2] [µM]	MIC [3] [µM]	MIC (Mycobacterium avium [4]) [µM]	MIC (Mycobacterium avium [5]) [µM]	MIC (Mycobacterium kansasii [6]) [µM]	MIC (Mycobacterium kansasii [7]) [µM]	MIC (Mycobacterium kansasii [8]) [µM]	MIC (Mycobacterium kansasii [9]) [µM]	MIC (Mycobacterium kansasii [10]) [µM]	MIC (Mycobacterium kansasii [11]) [µM]	MIC (Staphylococcus aureus [12]) [µM]	MIC (Staphylococcus aureus [13]) [µM]	MIC (Staphylococcus aureus [14]) [µM]	MIC (Staphylococcus aureus [15]) [µM]	MIC [16] [µM]	MIC [17] [µM]	MIC (Nakaseomyces glabratus) [µM]	other results
O=C(Nc1ccc(S(=O)(=O)Nc2nccs2)cc1)c1cc(Cl)ccc1O	> 125	> 125	> 125	250 (≈ 102 µg/mL)	250 (≈ 102 µg/mL)	250 (≈ 102 µg/mL)	250 (≈ 102 µg/mL)	8 (≈ 3.28 µg/mL)	16 (≈ 6.56 µg/mL)	16 (≈ 6.56 µg/mL)	8 (≈ 3.28 µg/mL)	8 (≈ 3.28 µg/mL)	8 (≈ 3.28 µg/mL)	> 125	> 125	> 125	> 125	> 125	> 125	> 125	MIC [1]: > 125 µM; MIC (Candida albicans): > 125 µM; MIC (Candida tropicalis): > 125 µM; MIC (Pichia kudriavzevii): > 125 µM
NNC(=O)c1ccncc1 [ISONIAZID]	–	–	–	0.5 (≈ 0.0686 µg/mL)	1 (≈ 0.137 µg/mL)	> 250	> 250	> 250	> 250	> 250	4 (≈ 0.549 µg/mL)	4 (≈ 0.549 µg/mL)	8 (≈ 1.1 µg/mL)	–	–	–	–	–	–	–	–
O=S(=O)(Nc1nccs1)c1ccc(/N=C/c2cc(Cl)ccc2O)cc1	> 125	> 125	> 125	32 (≈ 12.6 µg/mL)	62.5 (≈ 24.6 µg/mL)	62.5 (≈ 24.6 µg/mL)	125 (≈ 49.2 µg/mL)	2 (≈ 0.788 µg/mL)	4 (≈ 1.58 µg/mL)	4 (≈ 1.58 µg/mL)	2 (≈ 0.788 µg/mL)	2 (≈ 0.788 µg/mL)	2 (≈ 0.788 µg/mL)	31.2 (≈ 12.3 µg/mL)	31.2 (≈ 12.3 µg/mL)	31.2 (≈ 12.3 µg/mL)	31.2 (≈ 12.3 µg/mL)	> 500	> 500	> 125	MIC [1]: > 125 µM; Ratio [18]: 78.2; Ratio [19]: 10; Ratio [20]: 78.2; IC50 (HepG2): 313 µM; MIC (Escherichia coli): 500 µM (≈ 197 µg/mL); MIC (Klebsiella pneumoniae [21]): 500 µM (≈ 197 µg/mL); MIC (Klebsiella pneumoniae [22]): 500 µM (≈ 197 µg/mL); MIC (Pseudomonas aeruginosa): ≥ 500 µM; MIC (Candida albicans): > 125 µM; MIC (Candida tropicalis): > 125 µM; MIC (Pichia kudriavzevii): > 125 µM
O=S(=O)(Nc1ncccn1)c1ccc(/N=C/c2cc(Cl)ccc2O)cc1	62.5 (≈ 24.3 µg/mL)	–	–	125 (≈ 48.6 µg/mL)	250 (≈ 97.2 µg/mL)	125 (≈ 48.6 µg/mL)	125 (≈ 48.6 µg/mL)	8 (≈ 3.11 µg/mL)	16 (≈ 6.22 µg/mL)	32 (≈ 12.4 µg/mL)	16 (≈ 6.22 µg/mL)	32 (≈ 12.4 µg/mL)	32 (≈ 12.4 µg/mL)	250 (≈ 97.2 µg/mL)	250 (≈ 97.2 µg/mL)	125 (≈ 48.6 µg/mL)	125 (≈ 48.6 µg/mL)	> 500	> 500	125 (≈ 48.6 µg/mL)	MIC (Escherichia coli): 62.5 µM (≈ 24.3 µg/mL); MIC (Klebsiella pneumoniae [21]): 500 µM (≈ 194 µg/mL); MIC (Klebsiella pneumoniae [22]): 500 µM (≈ 194 µg/mL); MIC (Pseudomonas aeruginosa): ≥ 500 µM
Nc1ccc(S(=O)(=O)Nc2ncccn2)cc1 [SULFADIAZINE]	–	–	–	32 (≈ 8.01 µg/mL)	62.5 (≈ 15.6 µg/mL)	62.5 (≈ 15.6 µg/mL)	62.5 (≈ 15.6 µg/mL)	16 (≈ 4 µg/mL)	16 (≈ 4 µg/mL)	32 (≈ 8.01 µg/mL)	8 (≈ 2 µg/mL)	8 (≈ 2 µg/mL)	8 (≈ 2 µg/mL)	500 (≈ 125 µg/mL)	> 500	500 (≈ 125 µg/mL)	> 500	> 500	> 500	–	–
